From PubChem BioAssay
Values without a mark were called inactive. The source made the active and inactive calls.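 How the source made its calls: active means fluorescence slope after compound addition differing from the mean of all tested samples at 99.7% confidence, mostly higher but some lower; inactive means the rest.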

Target: Muscarinic acetylcholine receptor M4 (Homo sapiens) (UniProt P08173)
Experiment: M4-linked GIRK flux change, two-sided – cell-based, HEK293 M4/GIRK, thallium flux, BTC-AM, M4 allosteric agonist project, primary screen (AID 625);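 further: thallium influx through GIRK channels coupled to M4 in HEK293 cells with BTC-AM dye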
Settings: at 10 µM, actives lie on both sides
Method in brief: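 Material – HEK293 cells with M4 receptor and GIRK channels · Buffer or medium – pH 7.3 thallium assay buffer · Doses – one dose, 10 µM final · Timing – cells overnight at 37 °C, BTC-AM loading 1 h, reads 2 min total · Measured by – kinetic fluorescence with BTC-AM dye · Controls – carbachol and DMSO controls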

Sequence of Muscarinic acetylcholine receptor M4 (Homo sapiens) (P08173 whole entry, looked up): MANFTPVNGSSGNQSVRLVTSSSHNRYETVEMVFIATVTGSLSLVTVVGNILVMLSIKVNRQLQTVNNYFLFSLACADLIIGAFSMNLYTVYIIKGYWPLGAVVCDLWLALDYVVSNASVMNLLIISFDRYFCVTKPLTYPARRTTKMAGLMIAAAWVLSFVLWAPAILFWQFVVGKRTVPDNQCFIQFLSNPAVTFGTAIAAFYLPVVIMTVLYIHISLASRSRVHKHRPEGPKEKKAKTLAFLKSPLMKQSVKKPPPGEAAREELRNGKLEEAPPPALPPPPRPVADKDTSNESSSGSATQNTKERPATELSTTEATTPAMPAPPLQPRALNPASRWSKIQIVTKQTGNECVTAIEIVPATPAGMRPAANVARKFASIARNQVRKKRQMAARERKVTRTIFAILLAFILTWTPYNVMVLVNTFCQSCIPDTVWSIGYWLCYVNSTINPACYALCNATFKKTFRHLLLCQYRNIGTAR

SMILES | fluorescence slope
Cc1nnc2n(-c3ccccc3)c(=O)c3c4c(sc3n12)CCCC4 | 0.00446
Cc1c(NC(=O)c2ccc(=O)oc2)c(=O)n(-c2ccccc2)n1C | 0.00562
Cc1nc2sc(C#N)c(N)c2c2c1CCCC2 | 0.00523
Fc1ccc(-c2cnc[nH]2)cc1 | 0.00534
CC(CCc1ccccc1)NCC(O)c1ccc(O)c(C(N)=O)c1 (centres undefined) | 0.00425
CCOC(=O)c1ccc2nc(NC(NC(C)=O)(C(=O)OC)C(F)(F)F)sc2c1 (centres undefined) | 0.00434
COc1cccc(N2C(=O)C(O)=C(C(C)=O)C2c2ccc(OC)c(OC)c2)c1 (centres undefined) | 0.00642
CCCCOc1ccccc1C(=O)NCCCC(=O)O | 0.00573
COc1ccc(CCn2c(=N)c(C#N)cc3c(=O)n4ccccc4nc32)cc1 | 0.00759
O=C(NC1CCS(=O)(=O)C1)c1c(NC(=O)C2COc3ccccc3O2)sc2c1CCCC2 (centres undefined) | 0.00528
Cc1nn(-c2ccccc2)c2c1C(=O)NC(=O)C(C)(C)C2 | 0.00545
O=C(Nc1ccccn1)NC(C(F)(F)F)C(F)(F)F | 0.00603
CCC(NC(=O)Nc1cc(OC)c(OC)c(OC)c1)(C(F)(F)F)C(F)(F)F | 0.00495
COC(=O)C(NC(C)=O)(Nc1ccccn1)C(F)(F)F (centres undefined) | 0.00527
CC1(C)CNC(=O)c2sc(N3CCOCC3)nc2C1 | 0.00631
CCN1CCc2c(C#N)c(N3CCCCC3)nc(NCc3ccccc3)c2C1 | 0.00484
CCOC(=O)CNC(=O)Nc1ccccc1C(=O)OC | 0.00626
CCn1nc(NC(=O)c2cccnc2)c2cc3ccccc3nc21 | 0.00509
Cn1c(=O)n(Cc2ccccc2)c(=O)c2c1nc(NCC1CCCO1)n2Cc1ccccc1 (centres undefined) | 0.00514
COc1ccc2c(c1)n([O-])c1c([n+]2=O)CCC1 | 0.00434

SMILES | fluorescence slope
COc1ccc2c(c1)[nH]c1c(=O)n(CC3CCCO3)cnc12 (centres undefined) | 0.00561
CC(=O)c1c(OCC(=O)O)ccc2c(C)cc(=O)oc12 | 0.00563
O=C1C2ON(c3ccccc3)C(c3cccnc3)C2C(=O)N1c1ccccc1 (centres undefined) | 0.00593
CCCCCn1c2nc3ccccc3nc2c2c(=O)n(CC(C)C)cnc21 | 0.00475
Cc1nc2c(o1)CCc1ccccc1C2O (centres undefined) | 0.00553
Clc1ccc(-n2ncc3c(NCCCn4ccnc4)ncnc32)cc1 | 0.00622
Nc1nnnn1/N=C/c1ccccn1 | 0.00549
c1ccc(CN2CCN(c3ncnc4c3[nH]c3ccccc34)CC2)cc1 | 0.00594
Cc1cc2c(c(=O)o1)C(Cc1ccccc1)C(C#N)=C(N)O2 (centres undefined) | 0.00523
COc1cc(NC(=O)NC(C)(C(F)(F)F)C(F)(F)F)cc(OC)c1OC | 0.00489
Cc1c(O)c(CN2CCCCC2)cc2c3c(c(=O)oc12)CCC3 | 0.00439
CCOC(=O)c1[nH]c2ccc(Br)cc2c1NC(=O)CNC | 0.00596
COc1ccc(CCn2c(=N)c(C(=O)NCc3ccco3)cc3c(=O)n4ccccc4nc32)cc1 | 0.00166 (active)
CN(C)/C=C1\N=C(c2ccc(Cl)cc2Cl)OC1=O | 0.00537
Cc1ccc(/C=N/n2nnnc2N)o1 | 0.00641
COc1ccccc1N=Cc1nc(-c2ccccc2)oc1OC(C)=O | 0.00675
Cc1ccc2[nH]c3c(N4CCOCC4)ncnc3c2c1 | 0.00605
CC(=O)C1=C(O)C(=O)N(c2ccc(C(=O)O)cc2)C1c1ccccc1 (centres undefined) | 0.00575
COc1ccccc1Nc1ncnc2c1cnn2-c1cccc(C)c1 | 0.00739
